In paper PMC5077689 (FEBS letters, 2016):

Columns and labels:
[1] = target: T1, bovine lung sGC (Bos taurus, UniProt P16068+P19687); test: BAY 58-2667 activated sGC activity assay; assay type: biochemical; conditions: 100μM inhibitor, 600μM GTP
T1 sequence (P19687 1-691): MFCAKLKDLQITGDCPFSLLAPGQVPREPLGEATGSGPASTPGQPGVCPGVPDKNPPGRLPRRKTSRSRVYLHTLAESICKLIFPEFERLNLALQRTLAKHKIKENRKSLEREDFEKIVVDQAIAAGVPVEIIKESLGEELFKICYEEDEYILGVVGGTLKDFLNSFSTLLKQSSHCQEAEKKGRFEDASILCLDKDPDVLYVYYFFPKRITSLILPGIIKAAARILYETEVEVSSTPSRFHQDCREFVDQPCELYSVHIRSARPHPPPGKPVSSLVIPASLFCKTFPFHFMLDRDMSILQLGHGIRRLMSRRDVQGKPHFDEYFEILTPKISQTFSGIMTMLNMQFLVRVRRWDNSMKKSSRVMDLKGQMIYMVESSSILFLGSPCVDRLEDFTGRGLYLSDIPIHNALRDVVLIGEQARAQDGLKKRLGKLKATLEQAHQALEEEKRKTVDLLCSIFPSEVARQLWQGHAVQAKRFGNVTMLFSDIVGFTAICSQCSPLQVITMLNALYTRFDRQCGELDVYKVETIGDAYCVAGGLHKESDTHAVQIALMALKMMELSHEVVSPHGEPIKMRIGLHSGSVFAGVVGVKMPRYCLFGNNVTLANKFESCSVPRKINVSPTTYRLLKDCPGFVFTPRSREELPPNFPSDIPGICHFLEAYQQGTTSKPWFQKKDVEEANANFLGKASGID
T1 sequence (P16068 1-619): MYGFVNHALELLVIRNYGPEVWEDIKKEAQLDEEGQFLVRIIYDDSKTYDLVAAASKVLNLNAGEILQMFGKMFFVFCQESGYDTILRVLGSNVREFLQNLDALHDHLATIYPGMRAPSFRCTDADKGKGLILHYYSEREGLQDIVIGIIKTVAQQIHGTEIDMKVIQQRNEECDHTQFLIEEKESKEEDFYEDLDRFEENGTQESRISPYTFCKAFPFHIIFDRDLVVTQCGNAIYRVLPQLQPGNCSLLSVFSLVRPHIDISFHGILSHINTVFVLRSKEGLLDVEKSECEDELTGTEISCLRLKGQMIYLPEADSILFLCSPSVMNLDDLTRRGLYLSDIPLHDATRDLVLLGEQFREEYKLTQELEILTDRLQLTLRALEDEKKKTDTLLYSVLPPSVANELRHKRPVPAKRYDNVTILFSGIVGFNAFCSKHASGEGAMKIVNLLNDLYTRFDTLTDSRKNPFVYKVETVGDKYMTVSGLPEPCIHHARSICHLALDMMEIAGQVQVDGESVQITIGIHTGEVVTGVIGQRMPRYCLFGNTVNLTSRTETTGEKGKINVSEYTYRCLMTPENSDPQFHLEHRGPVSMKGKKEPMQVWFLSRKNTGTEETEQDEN
Summary of the method: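 Bovine lung sGC, diluted 17-fold in 50mM Tris pH 7.5, 5mM MgCl2, 2mM BME, 20% sucrose, 0.5mg/ml BSA, used at 1nM. Preincubated 10 min at 37°C with varying BAY 58-2667 and inhibitor in 5mM MgCl2. 0.5% DMSO served as control. GTP added to start. Stopped by boiling; cGMP measured by ELISA. Triplicate, 3 independent experiments; SEM.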

[2] = target: T2, full length sGC (Bos taurus, UniProt P16068+P19687); test: Size exclusion chromatography for sGC aggregation; conditions: 200μM compound, data not shown
T2 sequence (P19687 1-691): T1 sequence (P19687 1-691)
T2 sequence (P16068 1-619): T1 sequence (P16068 1-619)

[3] = target: T3, sGC catalytic domain (Homo sapiens, UniProt Q02108+Q02153); test: Purified sGC catalytic domain activity assay; assay type: biochemical; conditions: 1μM catalytic domain, 3 GTP concentrations, inhibitor 0–600μM
T3 sequence (Q02108 481-608 limits assumed): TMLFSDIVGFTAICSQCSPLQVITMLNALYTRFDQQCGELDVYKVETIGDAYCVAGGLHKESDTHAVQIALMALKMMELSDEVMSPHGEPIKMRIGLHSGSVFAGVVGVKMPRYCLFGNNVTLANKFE
T3 sequence (Q02153 421-554 limits assumed): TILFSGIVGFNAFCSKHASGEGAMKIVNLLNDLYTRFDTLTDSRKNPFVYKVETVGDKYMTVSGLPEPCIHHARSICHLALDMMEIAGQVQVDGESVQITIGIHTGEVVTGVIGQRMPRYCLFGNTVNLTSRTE
Summary of the method: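 Heterodimeric α1/β1 catalytic domain was co-purified from mixed cell pellets by His-tag Ni-NTA (30–300mM imidazole elution steps). The tag was removed with TEV, and the protein gel-filtered in 50mM HEPES pH 7, 150mM NaCl and stored at −80°C. Inhibitor was preincubated with domain 10 min at 37°C with Mg2+. GTP started the reaction, stopped by boiling after 10 min. cGMP measured by ELISA; triplicate; SEM.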

[4] = target: T1, bovine lung sGC; test: BAY 41-2272 stimulated sGC activity assay; assay type: biochemical; conditions: 100μM inhibitor, range of BAY 41-2272, presence and absence of 1μM SNAP, 500μM GTP
[5] = target: SHV-1 β-lactamase (Klebsiella pneumoniae, UniProt P0AD64); test: Promiscuous inhibition test with SHV-1 β-lactamase; assay type: biochemical; conditions: Fig S1
Chain of SHV-1 β-lactamase (P0AD64 22-286): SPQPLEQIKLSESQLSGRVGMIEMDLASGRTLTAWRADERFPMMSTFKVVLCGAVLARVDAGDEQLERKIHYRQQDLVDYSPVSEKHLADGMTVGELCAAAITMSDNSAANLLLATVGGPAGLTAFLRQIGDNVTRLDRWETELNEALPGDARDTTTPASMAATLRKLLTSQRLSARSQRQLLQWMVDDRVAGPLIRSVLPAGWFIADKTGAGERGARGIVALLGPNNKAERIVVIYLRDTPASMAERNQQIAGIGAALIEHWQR

[6] = Compound aggregation by dynamic light scattering; assay type: physicochemical; conditions: DYNAPRO, Fig S2
[7] = target: T1, bovine lung sGC; test: NO; assay type: biochemical
Summary of the method: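 Screening and kinetics used bovine lung sGC diluted 17-fold in 50mM Tris pH 7.5, 5mM MgCl2, 2mM BME, 20% sucrose, 0.5mg/ml BSA. 1nM enzyme was preincubated with inhibitor 10 min at 37°C in 50mM Tris pH 7.5, 2mM BME, 5mM MgCl2. DMSO-matched controls (1–2.5%). GTP plus 100μM SNAP started a 10 min, 37°C reaction, stopped by 10 min boiling. cGMP measured by ELISA; 3 independent experiments.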

## Nc1nc(=O)[nH]nc1Nc1ccc(O)cc1 [Compound 1]
[1]
  inhibition of BAY 58-2667 activated sGC: 96%
[2]
  sGC aggregation caused by compound (size exclusion chromatography): did not cause sGC aggregation
[3]
  inhibition of the purified catalytic domain (in words): did not observe significant inhibition
[4]
  inhibition of BAY 41-2272 stimulated sGC: inhibited
[5]
  inhibition of SHV-1 β-lactamase: did not inhibit
[6]
  aggregate formation (dynamic light scattering): do not form detectably large aggregates
[7]; 1nM sGC, 25μM GTP, 100μM SNAP, 10μM inhibitor
  inhibition of NO stimulated sGC activity, initial screen: substantial inhibition
[7]; global fit of steady state inhibition data, 100μM SNAP
  α-value (mixed inhibition model): 3.6
[7]; judged from α-value of mixed model fit
  inhibition mechanism: mostly non-competitive
